Results reported in ChEMBL document CHEMBL1133924, “Inhibitors of bacterial enoyl acyl carrier protein reductase (FabI): 2,9-disubstituted 1,2,3,4-tetrahydropyrido[3,4-b]indoles as potential antibacterial agents” (Bioorg Med Chem Lett, 2001).
≈ marks a conversion by molar mass, not a printed value.

Key:
[1] = biological target: T1, Enoyl-[acyl-carrier-protein] reductase [NADPH] FabI (Staphylococcus aureus, UniProt Q6GI75); assay: Antibacterial activity against Staphylococcus aureus FabI
T1 sequence (Q6GI75 whole entry): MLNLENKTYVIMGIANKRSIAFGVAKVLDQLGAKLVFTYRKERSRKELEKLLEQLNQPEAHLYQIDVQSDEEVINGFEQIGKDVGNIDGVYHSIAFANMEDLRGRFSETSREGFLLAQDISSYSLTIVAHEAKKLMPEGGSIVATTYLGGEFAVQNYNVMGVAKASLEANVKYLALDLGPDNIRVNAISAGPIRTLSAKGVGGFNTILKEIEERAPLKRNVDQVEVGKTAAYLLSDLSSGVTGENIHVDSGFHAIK

Staphylococcus aureus = assay: In vitro antibacterial activity against Staphylococcus aureus FabI
Escherichia coli = assay: In vitro antibacterial activity against Escherichia coli FabI
Moraxella catarrhalis = assay: In vitro antibacterial activity against Moraxella catarrhalis 1502 FabI
How it was run: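 Broth microdilution MIC in cation-adjusted Mueller–Hinton broth. Compounds were dissolved in DMSO, diluted 1:10 in water, then serially diluted. Each well received about 1×10⁶ cfu/mL inoculum. Plates were incubated at 35 °C in ambient air for 18–24 h.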

[2] = biological target: T2, Enoyl-[acyl-carrier-protein] reductase [NADH] FabI (Escherichia coli K-12, UniProt P0AEK4); assay: Antibacterial activity against Escherichia coli FabI
T2 sequence (P0AEK4 whole entry): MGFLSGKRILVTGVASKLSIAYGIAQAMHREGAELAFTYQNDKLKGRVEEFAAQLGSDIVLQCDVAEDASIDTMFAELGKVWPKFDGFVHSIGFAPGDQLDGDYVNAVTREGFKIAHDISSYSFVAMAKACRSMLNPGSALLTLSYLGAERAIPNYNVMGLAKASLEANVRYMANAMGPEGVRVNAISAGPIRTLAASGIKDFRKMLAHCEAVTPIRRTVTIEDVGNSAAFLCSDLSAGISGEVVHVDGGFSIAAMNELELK

[3] = biological target: T2, Enoyl-[acyl-carrier-protein] reductase [NADH] FabI; assay: Antibacterial activity against Escherichia coli Enoyl-[acyl-carrier-protein] reductase was determined

SMILES: Cc1cc(C(=O)N2CCc3c(n(Cc4ccc(O)cc4)c4ccccc34)C2)ccc1O
- IC50 [1]: 0.18 µM
- MIC (Staphylococcus aureus): 1 µg/mL (≈ 2.42 µM)
- MIC (Escherichia coli): > 64 µg/mL
- MIC (Moraxella catarrhalis): 8 µg/mL (≈ 19.4 µM)
- IC50 [2]: 4.4 µM

SMILES: O=C(c1ccc(O)cc1)N1CCc2c([nH]c3ccccc23)C1
- IC50 [3]: 18 µM

SMILES: COC(=O)Cn1c2c(c3ccccc31)CCN(C(=O)c1ccc(O)cc1)C2
- IC50 [3]: 34.9 µM

SMILES: O=C(c1ccccc1O)N1CCc2c(n(Cc3ccc(O)cc3)c3ccccc23)C1
- IC50 [1]: 0.72 µM
- MIC (Staphylococcus aureus): 4 µg/mL (≈ 10 µM)
- MIC (Escherichia coli): > 64 µg/mL
- MIC (Moraxella catarrhalis): 8 µg/mL (≈ 20.1 µM)
- IC50 [2]: 4.3 µM

SMILES: Cc1ccc(C(=O)N2CCc3c(n(Cc4ccc(O)cc4)c4ccccc34)C2)cc1
- IC50 [1]: 0.24 µM
- MIC (Staphylococcus aureus): 0.5 µg/mL (≈ 1.26 µM)
- MIC (Escherichia coli): > 64 µg/mL
- MIC (Moraxella catarrhalis): > 64 µg/mL
- IC50 [2]: 5.2 µM

SMILES: O=C(c1ccc(Cl)cc1)N1CCc2c(n(Cc3ccc(O)cc3)c3ccccc23)C1
- IC50 [1]: 0.18 µM
- MIC (Staphylococcus aureus): 4 µg/mL (≈ 9.59 µM)
- MIC (Escherichia coli): > 64 µg/mL
- MIC (Moraxella catarrhalis): > 64 µg/mL
- IC50 [2]: 16.8 µM

SMILES: O=C(c1ccc(Cl)cc1O)N1CCc2c(n(Cc3ccc(O)cc3)c3ccccc23)C1
- IC50 [1]: 0.16 µM
- MIC (Staphylococcus aureus): 1 µg/mL (≈ 2.31 µM)
- MIC (Escherichia coli): > 64 µg/mL
- MIC (Moraxella catarrhalis): 2 µg/mL (≈ 4.62 µM)
- IC50 [2]: 6.1 µM

SMILES: COC(=O)c1ccc(C(=O)N2CCc3c(n(Cc4ccc(O)cc4)c4ccccc34)C2)cc1
- IC50 [1]: 2 µM
- IC50 [2]: > 50 µM

SMILES: CCCCc1ccc(C(=O)N2CCc3c(n(Cc4ccc(O)cc4)c4ccccc34)C2)cc1
- IC50 [1]: 0.51 µM
- IC50 [2]: > 50 µM

SMILES: Cc1ccc(C(=O)N2CCc3c(n(Cc4ccc(O)cc4)c4ccccc34)C2)c(O)c1
- IC50 [1]: 0.12 µM
- MIC (Staphylococcus aureus): 1 µg/mL (≈ 2.42 µM)
- MIC (Escherichia coli): > 64 µg/mL
- MIC (Moraxella catarrhalis): 4 µg/mL (≈ 9.7 µM)
- IC50 [2]: 8.2 µM

SMILES: O=C(c1ccc(O)c(Cl)c1)N1CCc2c(n(Cc3ccc(O)cc3)c3ccccc23)C1
- IC50 [1]: 0.16 µM
- MIC (Staphylococcus aureus): 1 µg/mL (≈ 2.31 µM)
- MIC (Escherichia coli): > 64 µg/mL
- MIC (Moraxella catarrhalis): 4 µg/mL (≈ 9.24 µM)
- IC50 [2]: 3.4 µM

SMILES: Cc1cc(O)c(C)c(O)c1C(=O)N1CCc2c(n(Cc3ccc(O)cc3)c3ccccc23)C1
- IC50 [1]: > 50 µM
- IC50 [2]: > 50 µM

SMILES: O=C(c1ccc(O)cc1)N1CCc2c(n(Cc3ccccc3)c3ccccc23)C1
- IC50 [3]: 27 µM

SMILES: CN(Cc1cc2ccccc2n1Cc1ccc(O)cc1)C(=O)c1ccc(O)cc1
- IC50 [1]: 1 µM

SMILES: O=C(c1cccc(O)c1)N1CCc2c(n(Cc3ccc(O)cc3)c3ccccc23)C1
- IC50 [1]: 3.4 µM
- IC50 [2]: > 50 µM

SMILES: Nc1ccc(Cn2c3c(c4ccccc42)CCN(C(=O)c2ccc(O)cc2)C3)cc1
- IC50 [1]: 0.67 µM
- IC50 [2]: 21.4 µM

SMILES: COC(=O)CCCCn1c2c(c3ccccc31)CCN(C(=O)c1ccc(O)cc1)C2
- IC50 [3]: 26.8 µM

SMILES: O=C(c1ccc(O)cc1)N1CCc2c(n(Cc3cccc(O)c3)c3ccccc23)C1
- IC50 [3]: 8.8 µM

SMILES: CS(=O)(=O)c1ccc(Cn2c3c(c4ccccc42)CCN(C(=O)c2ccc(O)cc2)C3)cc1
- IC50 [1]: 0.33 µM
- IC50 [2]: 4.5 µM

SMILES: O=C(c1ccc(O)cc1)N1CCc2c(n(Cc3ccc(O)cc3)c3ccccc23)C1
- IC50 [1]: 0.11 µM
- MIC (Staphylococcus aureus): 0.5 µg/mL (≈ 1.25 µM)
- MIC (Escherichia coli): > 64 µg/mL
- MIC (Moraxella catarrhalis): 8 µg/mL (≈ 20.1 µM)
- IC50 [2]: 4.2 µM

SMILES: O=C(c1ccc(O)cc1)N1CCc2c(c3ccccc3n2Cc2ccc(O)cc2)C1
- IC50 [1]: 32.4 µM

SMILES: Cn1c2c(c3ccccc31)CCN(C(=O)c1ccc(O)cc1)C2
- IC50 [3]: 11 µM

SMILES: O=C(c1ccc(O)cc1)N1CCc2c([nH]c3ccccc23)C1c1ccc(O)cc1 (configuration not stated)
- IC50 [1]: 28.1 µM

SMILES: O=C(c1cc(Cl)cc(Cl)c1O)N1CCc2c(n(Cc3ccc(O)cc3)c3ccccc23)C1
- IC50 [1]: 1.8 µM
- IC50 [2]: 9.9 µM

SMILES: COc1ccc(C(=O)N2CCc3c(n(Cc4ccc(O)cc4)c4ccccc34)C2)cc1
- IC50 [1]: 0.37 µM
- IC50 [2]: 35.5 µM

SMILES: Cc1cc(C(=O)N2CCc3c(n(Cc4ccc(O)cc4)c4ccccc34)C2)cc(C)c1O
- IC50 [1]: 2.9 µM
- IC50 [2]: 23 µM

SMILES: Nc1ccc(C(=O)N2CCc3c(n(Cc4ccc(O)cc4)c4ccccc34)C2)cc1
- IC50 [1]: 1 µM
- IC50 [2]: 4 µM

SMILES: O=C(O)c1ccc(Cn2c3c(c4ccccc42)CCN(C(=O)c2ccc(O)cc2)C3)cc1
- IC50 [1]: 8.7 µM
- IC50 [2]: > 50 µM

SMILES: O=C(c1ccc(Cl)cc1Cl)N1CCc2c(n(Cc3ccc(O)cc3)c3ccccc23)C1
- IC50 [1]: 1.8 µM
- IC50 [2]: 35.8 µM

SMILES: CNc1ccc(C(=O)N2CCc3c(n(Cc4ccc(O)cc4)c4ccccc34)C2)cc1
- IC50 [1]: 2.1 µM
- IC50 [2]: 38.6 µM

SMILES: O=C(c1ccccc1)N1CCc2c(n(Cc3ccc(O)cc3)c3ccccc23)C1
- IC50 [1]: 0.49 µM
- IC50 [2]: 2.7 µM

SMILES: O=C(c1ccc(O)cc1)N1CCc2c(n(Cc3ccc(F)cc3)c3ccccc23)C1
- IC50 [1]: 0.25 µM
- IC50 [2]: 4.2 µM

SMILES: Oc1cc(Cl)ccc1Oc1ccc(Cl)cc1Cl
- MIC (Staphylococcus aureus): 0.03 µg/mL (≈ 0.104 µM)
- MIC (Escherichia coli): 4 µg/mL (≈ 13.8 µM)
- MIC (Moraxella catarrhalis): 0.06 µg/mL (≈ 0.207 µM)
